# Laboratory results reported in ChEMBL document CHEMBL4145441, “Discovery of N-(5-((5-chloro-4-((2-(isopropylsulfonyl)phenyl)amino)pyrimidin-2-yl)amino)-4-methoxy-2-(4-methyl-1,4-diazepan-1-yl)phenyl)acrylamide (CHMFL-ALK/EGFR-050) as a potent ALK/EGFR dual kinase inhibitor capable of overcoming a variety of ALK/EGFR associated drug resistant mutants in NSCLC” (Eur J Med Chem, 2017).
# Activity calls are given as the source filed them. The calls are words filed in the database; no cut-off is given here.
# Columns and labels:
# [1] = MRT (0 to t) in Sprague-Dawley rat at 1 mg/kg, iv; assay type: ADME, organism-based; settings: in vivo
# Outline: (§1)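 Pharmacokinetics in rats given a single dose either intravenously at 1 mg/kg or orally at 10 mg/kg. Plasma parameters derived include AUC0-t, AUC0-∞, MRT(0-t), Cmax, Tmax, T1/2 and oral F (%).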
# [2] = Tmax in Sprague-Dawley rat at 10 mg/kg, po; assay type: ADME, organism-based; settings: in vivo; outline: as §1
# NCI-H3122 [3] = experiment: Induction of apoptosis in human NCI-H3122 cells assessed as increase in cleaved caspase-3 expression level at 300 nM after 24 hrs by Western blot method; assay type: functional, cell-based
# [4] = tested on: Epidermal growth factor receptor (Homo sapiens), P00533 [T790M]; experiment: Inhibition of TEL-fused EGFR T790M mutant (unknown origin) expressed in mouse BAF3 cells assessed as decrease in cell proliferation after 72 hrs by CellTiter-Glo assay; assay type: cell-based
# [5] = tested on: Epidermal growth factor receptor (Homo sapiens), P00533 [L858R,T790M,C797S]; experiment: Inhibition of full length EGFR L858R/T790M/C797S mutant (unknown origin) expressed in mouse BAF3 cells assessed as decrease in cell proliferation after 72 hrs by CellTiter-Glo assay; assay type: cell-based
# NCI-H3122 [6] = experiment: Antitumor activity against human NCI-H3122 cells xenografted in po dosed nu/nu mouse assessed as decrease in cell proliferation administered for 28 days by Ki67 staining-based immunohistochemical analysis; assay type: functional, organism-based
# Homo sapiens [7] = organism: Homo sapiens; experiment: Selectivity index, ratio of IC50 for recombinant human wild-type His-tagged EGFR to IC50 for recombinant human GST-tagged EGFR L858R/T790M mutant
# Mus musculus [8] = experiment: Toxicity in nu/nu mouse xenografted with human NCI-H3122 cells assessed as change in body weight at 10 to 40 mg/kg, po qd administered for 28 days; assay type: organism-based; settings: in vivo, 672 h
# Homo sapiens [9] = organism: Homo sapiens; experiment: Selectivity index, ratio of IC50 for recombinant human wild-type His-tagged EGFR to IC50 for recombinant human GST-tagged EGFR T790M mutant
# [10] = biological target: T1, Epidermal growth factor receptor (Homo sapiens, UniProt P00533); experiment: Inhibition of EGFR in human A549 cells assessed as reduction in EGF-induced 4EBP1 phosphorylation at Thr37/46 site up to 3 uM after 4 hrs by immunoblotting method; assay type: cell-based
# T1 sequence (P00533 whole entry): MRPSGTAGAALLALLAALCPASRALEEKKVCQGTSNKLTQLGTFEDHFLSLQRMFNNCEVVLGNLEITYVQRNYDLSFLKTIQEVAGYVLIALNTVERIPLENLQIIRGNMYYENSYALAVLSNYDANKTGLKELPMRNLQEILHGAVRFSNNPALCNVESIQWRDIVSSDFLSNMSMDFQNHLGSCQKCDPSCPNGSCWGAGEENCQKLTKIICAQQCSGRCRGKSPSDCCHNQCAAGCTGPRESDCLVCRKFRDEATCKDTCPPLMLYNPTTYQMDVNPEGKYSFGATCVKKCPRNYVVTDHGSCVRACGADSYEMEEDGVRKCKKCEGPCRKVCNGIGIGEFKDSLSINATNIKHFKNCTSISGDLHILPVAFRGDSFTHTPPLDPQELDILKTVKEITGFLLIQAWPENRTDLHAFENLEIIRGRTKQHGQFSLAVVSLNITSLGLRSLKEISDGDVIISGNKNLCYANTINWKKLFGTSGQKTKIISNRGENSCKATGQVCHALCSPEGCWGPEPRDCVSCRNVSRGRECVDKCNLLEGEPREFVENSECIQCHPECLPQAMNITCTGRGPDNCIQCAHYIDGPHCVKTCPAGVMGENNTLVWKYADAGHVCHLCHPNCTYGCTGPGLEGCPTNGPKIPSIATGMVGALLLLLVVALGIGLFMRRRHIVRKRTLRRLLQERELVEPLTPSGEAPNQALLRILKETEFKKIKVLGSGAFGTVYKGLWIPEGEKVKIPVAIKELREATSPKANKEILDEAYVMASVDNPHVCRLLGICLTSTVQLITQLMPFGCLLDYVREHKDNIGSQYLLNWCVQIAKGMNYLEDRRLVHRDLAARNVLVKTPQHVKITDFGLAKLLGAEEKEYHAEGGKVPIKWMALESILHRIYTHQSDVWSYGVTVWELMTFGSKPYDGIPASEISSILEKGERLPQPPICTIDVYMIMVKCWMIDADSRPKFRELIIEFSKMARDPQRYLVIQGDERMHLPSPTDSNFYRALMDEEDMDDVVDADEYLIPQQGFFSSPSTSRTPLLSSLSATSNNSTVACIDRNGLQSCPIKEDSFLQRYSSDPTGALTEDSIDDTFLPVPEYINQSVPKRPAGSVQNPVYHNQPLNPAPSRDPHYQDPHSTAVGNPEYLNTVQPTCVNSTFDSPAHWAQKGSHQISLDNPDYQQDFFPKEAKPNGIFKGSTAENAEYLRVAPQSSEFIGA
# A549 [11] = experiment: Induction of apoptosis in human A549 cells assessed as increase in cleaved PARP expression level up to 1 uM after 24 hrs by Western blot method; assay type: functional, cell-based
# NCI-H3122 [12] = experiment: Cell cycle arrest in human NCI-H3122 cells assessed as accumulation at G0/G1 phase at 0.03 to 0.3 uM after 24 hrs by propidium iodide/RNase staining-based flow cytometry; assay type: functional
# [13] = biological target: T1, Epidermal growth factor receptor; experiment: Inhibition of EGFR phosphorylation at Y1068 in human PC9 cells at 30 nM after 4 hrs by immunoblotting method; assay type: cell-based
# PC-9 = experiment: Cell cycle arrest in human PC9 cells assessed as accumulation at G0/G1 phase at 0.03 to 1 uM after 24 hrs by propidium iodide/RNase staining-based flow cytometry; assay type: functional
# NCI-H1975 [14] = experiment: Induction of apoptosis in human NCI-H1975 cells assessed as increase in cleaved PARP expression level at 300 nM to 1 uM after 24 hrs by Western blot method; assay type: functional, cell-based
# [15] = biological target: ALK tyrosine kinase receptor (Homo sapiens, UniProt Q9UM73); experiment: Inhibition of ALK in human NCI-H3122 cells harboring EML4-fused ALK assessed as reduction in ALK-induced AKT phosphorylation at Ser473 residue up to 3 uM after 2 hrs by immunoblot method; assay type: cell-based
# Sequence of ALK tyrosine kinase receptor (Homo sapiens, UniProt Q9UM73) (Q9UM73 19-1620 limits assumed): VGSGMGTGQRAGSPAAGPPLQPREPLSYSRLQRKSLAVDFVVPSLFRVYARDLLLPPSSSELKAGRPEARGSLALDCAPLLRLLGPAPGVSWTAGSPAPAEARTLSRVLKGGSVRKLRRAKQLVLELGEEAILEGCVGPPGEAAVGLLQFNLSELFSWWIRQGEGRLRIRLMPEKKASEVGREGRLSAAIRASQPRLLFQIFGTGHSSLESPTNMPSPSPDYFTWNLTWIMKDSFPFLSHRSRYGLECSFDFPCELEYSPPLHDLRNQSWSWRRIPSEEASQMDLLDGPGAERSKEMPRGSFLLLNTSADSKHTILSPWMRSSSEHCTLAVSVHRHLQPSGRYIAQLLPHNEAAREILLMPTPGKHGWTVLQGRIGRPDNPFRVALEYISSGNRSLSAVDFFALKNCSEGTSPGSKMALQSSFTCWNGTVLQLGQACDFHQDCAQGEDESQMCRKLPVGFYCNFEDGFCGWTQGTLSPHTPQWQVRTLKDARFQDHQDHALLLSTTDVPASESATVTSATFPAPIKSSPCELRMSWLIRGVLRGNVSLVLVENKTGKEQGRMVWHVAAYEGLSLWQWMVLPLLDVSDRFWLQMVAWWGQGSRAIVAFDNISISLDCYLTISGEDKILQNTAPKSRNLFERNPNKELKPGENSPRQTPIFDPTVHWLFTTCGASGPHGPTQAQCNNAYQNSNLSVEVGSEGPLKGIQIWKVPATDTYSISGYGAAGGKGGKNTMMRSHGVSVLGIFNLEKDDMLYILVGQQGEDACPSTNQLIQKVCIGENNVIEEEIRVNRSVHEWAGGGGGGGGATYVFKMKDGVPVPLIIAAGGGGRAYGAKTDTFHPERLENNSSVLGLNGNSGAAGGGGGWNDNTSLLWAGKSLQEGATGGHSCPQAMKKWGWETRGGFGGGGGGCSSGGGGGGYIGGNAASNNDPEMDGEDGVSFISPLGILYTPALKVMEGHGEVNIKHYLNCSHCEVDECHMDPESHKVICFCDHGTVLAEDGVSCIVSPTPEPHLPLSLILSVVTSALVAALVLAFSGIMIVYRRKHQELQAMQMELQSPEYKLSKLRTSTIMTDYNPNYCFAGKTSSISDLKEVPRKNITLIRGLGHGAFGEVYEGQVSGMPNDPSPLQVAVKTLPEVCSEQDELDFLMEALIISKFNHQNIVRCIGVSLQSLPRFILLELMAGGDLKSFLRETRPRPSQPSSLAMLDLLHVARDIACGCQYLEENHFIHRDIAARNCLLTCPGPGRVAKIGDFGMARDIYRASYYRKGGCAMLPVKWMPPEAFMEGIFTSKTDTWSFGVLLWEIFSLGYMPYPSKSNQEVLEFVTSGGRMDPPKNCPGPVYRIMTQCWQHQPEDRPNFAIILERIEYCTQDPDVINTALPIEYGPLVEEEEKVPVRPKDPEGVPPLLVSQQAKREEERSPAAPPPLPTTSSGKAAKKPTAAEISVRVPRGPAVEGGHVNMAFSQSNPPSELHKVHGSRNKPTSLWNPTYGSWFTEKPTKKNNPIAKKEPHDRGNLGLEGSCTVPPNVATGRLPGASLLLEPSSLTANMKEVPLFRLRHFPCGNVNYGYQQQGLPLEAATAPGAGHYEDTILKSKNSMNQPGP
# NCI-H1975 [16] = experiment: Antitumor activity against human NCI-H1975 cells xenografted in nu/nu mouse assessed as tumor growth inhibition at 40 mg/kg, po qd administered for 21 days; settings: 504 h, read-out: TGI
# [17] = biological target: ALK tyrosine kinase receptor (Homo sapiens, UniProt Q9UM73, R1275Q); experiment: Inhibition of recombinant human N-terminal GST/His6-fused ALK R1275Q mutant expressed in Sf9 insect cells using Tyr 1 peptide as substrate after 1 hr by Z-LYTE assay
# Sequence of ALK tyrosine kinase receptor (Homo sapiens, UniProt Q9UM73, R1275Q) (Q9UM73 19-1620 R1275Q limits assumed): as the sequence (Q9UM73 19-1620 limits assumed) above, with R1257Q counted along it
# A549 [18] = experiment: Cell cycle arrest in human A549 cells assessed as accumulation at G0/G1 phase at 0.03 to 1 uM after 24 hrs by propidium iodide/RNase staining-based flow cytometry; assay type: functional
# Mus musculus [19] = experiment: Toxicity in nu/nu mouse xenografted with human NCI-H1975 cells assessed as change in body weight at 10 to 40 mg/kg, po qd administered for 21 days; settings: in vivo, 504 h
# NCI-H1975 [20] = experiment: Antiproliferative activity against human NCI-H1975 cells harboring EGFR L858R/T790M mutant after 72 hrs by CellTiter-Glo assay; assay type: functional; settings: NCI-H1975, 72 h
# Outline: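 Antiproliferative GI50 against H1975 and H3122 cells; each GI50 value obtained from triplicate testing.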
# [21] = Antiproliferative activity against mouse BAF3 cells after 72 hrs by CellTiter-Glo assay; assay type: cell-based
# A549 [22] = experiment: Induction of apoptosis in human A549 cells assessed as increase in cleaved caspase-3 expression level up to 1 uM after 24 hrs by Western blot method; assay type: functional, cell-based
# [23] = tested on: ALK tyrosine kinase receptor (Homo sapiens), Q9UM73 [F1174L]
# NCI-H1975 [24] = experiment: Induction of apoptosis in human NCI-H1975 cells xenografted in po dosed nu/nu mouse administered for 21 days by DAB-chromogen-based TUNEL assay
# NCI-H3122 [25] = experiment: Antitumor activity against human NCI-H3122 cells xenografted in po dosed nu/nu mouse assessed as tumor growth inhibition administered for 28 days; assay type: functional, organism-based
# [26] = tested on: ALK tyrosine kinase receptor (Homo sapiens), Q9UM73 [G1202R]
# [27] = biological target: T1, Epidermal growth factor receptor; experiment: Inhibition of EGFR in human A549 cells assessed as reduction in EGF-induced STAT3 phosphorylation at Tyr705 residue up to 3 uM after 4 hrs by immunoblotting method; assay type: cell-based
# NCI-H3255 = experiment: Antiproliferative activity against human H3255 cells harboring EGFR L858R mutant after 72 hrs by CellTiter-Glo assay; assay type: functional; settings: NCI-H3255, 72 h
# [28] = biological target: Epidermal growth factor receptor (Homo sapiens, UniProt P00533, T790M); experiment: Inhibition of recombinant human GST-tagged EGFR T790M mutant expressed in Baculovirus expression system using Tyr 4 peptide as substrate after 1 hr in presence of ATP by Z-LYTE assay
# Sequence of Epidermal growth factor receptor (Homo sapiens, UniProt P00533, T790M) (P00533 25-1210 T790M limits assumed): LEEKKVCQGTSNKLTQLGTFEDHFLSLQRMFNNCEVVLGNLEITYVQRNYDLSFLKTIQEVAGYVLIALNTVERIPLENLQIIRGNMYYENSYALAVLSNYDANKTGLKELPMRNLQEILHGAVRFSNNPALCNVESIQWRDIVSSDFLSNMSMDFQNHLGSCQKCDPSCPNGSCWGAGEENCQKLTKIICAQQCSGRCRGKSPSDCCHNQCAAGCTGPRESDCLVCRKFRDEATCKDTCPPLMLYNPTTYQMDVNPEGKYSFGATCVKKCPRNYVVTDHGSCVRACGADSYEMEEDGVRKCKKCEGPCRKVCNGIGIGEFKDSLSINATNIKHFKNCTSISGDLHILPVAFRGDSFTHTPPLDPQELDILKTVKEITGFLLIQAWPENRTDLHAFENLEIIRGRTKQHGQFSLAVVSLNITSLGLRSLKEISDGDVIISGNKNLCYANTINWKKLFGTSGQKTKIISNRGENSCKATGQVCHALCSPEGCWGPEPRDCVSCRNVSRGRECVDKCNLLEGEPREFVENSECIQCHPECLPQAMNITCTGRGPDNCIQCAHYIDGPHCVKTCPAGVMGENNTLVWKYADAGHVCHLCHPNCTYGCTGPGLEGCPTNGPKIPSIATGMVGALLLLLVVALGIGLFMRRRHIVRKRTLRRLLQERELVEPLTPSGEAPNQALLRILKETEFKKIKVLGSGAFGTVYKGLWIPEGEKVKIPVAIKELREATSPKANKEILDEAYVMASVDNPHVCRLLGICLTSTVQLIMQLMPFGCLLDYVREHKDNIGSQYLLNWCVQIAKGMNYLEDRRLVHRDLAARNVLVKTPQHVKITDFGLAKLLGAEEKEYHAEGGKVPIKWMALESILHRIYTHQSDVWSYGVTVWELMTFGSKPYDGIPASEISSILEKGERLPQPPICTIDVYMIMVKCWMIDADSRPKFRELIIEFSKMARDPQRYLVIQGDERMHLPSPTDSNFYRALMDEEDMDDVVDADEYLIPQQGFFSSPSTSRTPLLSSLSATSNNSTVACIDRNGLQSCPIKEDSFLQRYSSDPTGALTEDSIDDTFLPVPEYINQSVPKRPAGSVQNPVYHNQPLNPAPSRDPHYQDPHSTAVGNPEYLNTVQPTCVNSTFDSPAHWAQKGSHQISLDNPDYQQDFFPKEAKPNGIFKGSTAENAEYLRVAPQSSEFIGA
# NCI-H1975 [29] = experiment: Antitumor activity against human NCI-H1975 cells xenografted in nu/nu mouse assessed as tumor growth inhibition at 20 mg/kg, po qd administered for 21 days; settings: 504 h, read-out: TGI
# [30] = biological target: T1, Epidermal growth factor receptor; experiment: Inhibition of EGFR in human A549 cells assessed as reduction in EGF-induced AKT phosphorylation at Thr308 residue up to 3 uM after 4 hrs by immunoblotting method; assay type: cell-based
structure (smiles),measurement,setting,value
C=CC(=O)Nc1cc(Nc2ncc(Cl)c(Nc3ccccc3S(=O)(=O)C(C)C)n2)c(OC)cc1N1CCCN(C)CC1,MRT last,[1],56.8 min
same,Tmax,[2],4 h
same,Activity,NCI-H3122 [3],Active
same,GI50,[4],8 nM
same,GI50,[5],1100 nM
same,Activity,NCI-H3122 [6],Dose-dependent effect
same,Ratio IC50,Homo sapiens [7],20 to 30
same,Activity,Mus musculus [8],Non-Toxic
same,Ratio IC50,Homo sapiens [9],20 to 30
same,inhibition,[10],inactive
same,Activity,A549 [11],inactive
same,Activity,NCI-H3122 [12],Active
same,inhibition,[13],Active
same,Activity,PC-9,Active
same,Activity,NCI-H1975 [14],Active
same,inhibition,[15],Active
same,inhibition in vivo at 40 mg/kg,NCI-H1975 [16],99%
same,IC50,[17],0.82 nM
same,Activity,A549 [18],inactive
same,Activity,Mus musculus [19],Non-Toxic
same,GI50,NCI-H1975 [20],15 nM
same,GI50 at 72 h,[21],1200 nM
same,Activity,A549 [22],inactive
same,GI50,[23],29 nM
same,Activity,NCI-H1975 [24],Dose-dependent effect
same,TGI,NCI-H3122 [25],Dose-dependent effect
same,GI50,[26],460 nM
same,inhibition,[27],inactive
same,GI50,NCI-H3255,31 nM
same,IC50,[28],3.9 nM
same,inhibition in vivo at 20 mg/kg,NCI-H1975 [29],96%
same,inhibition,[30],inactive
